How the values were obtained:
[1] = Metabolic stability in human liver microsomes assessed as parent compound remaining at 10 uM after 60 mins by LC-MS analysis; assay type: ADME, microsome; conditions: read-out: Stability
How it was run: (§1)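 The 60 min samples of the microsomal incubation (10 μM compound, human or mouse liver microsomes at 0.5 mg/mL, NADPH regenerating system, 37 °C) were analysed by LC-MS. Detection used SIM mode with dual ESI/APCI ionization, calibrated to the retention times and masses of the parent and its O-demethylated metabolites. Peak intensities were measured.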

[2] = Metabolic stability in mouse liver microsomes assessed as parent compound remaining at 10 uM after 60 mins by LC-MS analysis; assay type: ADME, microsome; conditions: read-out: Stability; how it was run: as §1
[3] = Cmax in Wistar rat plasma at 10 mg/kg, ip administered as single dose measured at 5 to 720 mins post dose by HPLC-MS/MS analysis; assay type: ADME, organism-based; design: dose 10 mg/kg, route intraperitoneal
How it was run: (§2)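 Male Wistar rats (250-350 g) given a single 10 mg/kg i.p. dose of a 5 mg/ml suspension in 85% distilled water, 14% propylene glycol, 1% Tween 80. Three rats per time point (5, 20, 60, 180, 720 min). Blood and brain were collected after sacrifice. Drug was recovered by solid phase extraction and quantified by HPLC-MS/MS.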

[4] = Tmax in Wistar rat plasma at 10 mg/kg, ip administered as single dose by HPLC-MS/MS analysis; assay type: ADME, organism-based
How it was run: (§3)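 Male Wistar rats (250–350 g) received a single i.p. dose of 10 mg/kg as a 5 mg/ml suspension in 85% water, 14% propylene glycol and 1% Tween 80. Three rats per time point were sacrificed at 5, 20, 60, 180 and 720 min for plasma and brain. Samples were cleaned up by solid-phase extraction and quantified by HPLC-MS/MS.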

[5] = AUC (0 to 12 hrs) in Wistar rat plasma at 10 mg/kg, ip administered as single dose by HPLC-MS/MS analysis; assay type: ADME, organism-based; design: time < 12 hr, dose 10 mg/kg, route intraperitoneal
[6] = Terminal elimination half-life in Wistar rat plasma at 10 mg/kg, ip administered as single dose by HPLC-MS/MS analysis; assay type: ADME, organism-based; conditions: read-out: beta t1/2 (converted); how it was run: as §3
[7] = Cmax in Wistar rat brain at 10 mg/kg, ip administered as single dose measured at 5 to 720 mins post dose by HPLC-MS/MS analysis; assay type: ADME, organism-based; design: dose 10 mg/kg, route intraperitoneal; how it was run: as §2
[8] = Tmax in Wistar rat brain at 10 mg/kg, ip administered as single dose by HPLC-MS/MS analysis; assay type: ADME, organism-based; how it was run: as §3
Brain [9] = assay: AUC (0 to 12 hrs) in Wistar rat brain at 10 mg/kg, ip administered as single dose by HPLC-MS/MS analysis; assay type: ADME, organism-based; design: dose 10 mg/kg, time < 12 hr, route intraperitoneal; conditions: in vivo
[10] = Terminal elimination half-life in Wistar rat brain at 10 mg/kg, ip administered as single dose by HPLC-MS/MS analysis; assay type: ADME, organism-based; conditions: read-out: beta t1/2 (converted); how it was run: as §3
[11] = Cmax in Wistar rat plasma at 2 mg/kg administered as single dose via oral gavage measured at 5 to 1440 mins post dose by HPLC-MS/MS analysis; assay type: ADME, organism-based; design: dose 2 mg/kg, route oral
How it was run: (§4)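 Absolute oral bioavailability study in Wistar rats: single 2 mg/kg dose by oral gavage or IV, using nanoemulsion formulations. Three rats per time point (5, 30, 120, 480, 1440 min). Plasma and brain were extracted by solid phase extraction and levels measured by HPLC-MS/MS. Bioavailability was calculated from plasma AUC for the two routes.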

[12] = Tmax in Wistar rat plasma at 2 mg/kg administered as single dose via oral gavage by HPLC-MS/MS analysis; assay type: ADME, organism-based
How it was run: (§5)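 Male Wistar rats (250–350 g) received a single 2 mg/kg dose, by oral gavage or IV, from nanoemulsion formulations. Three rats per time point were sampled for plasma and brain at 5, 30, 120, 480 and 1440 min. Compound levels were measured by HPLC-MS/MS after solid-phase extraction; oral bioavailability was derived from plasma AUCs for the two routes.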

[13] = AUC (0 to 24 hrs) in Wistar rat plasma at 2 mg/kg administered as single dose via oral gavage by HPLC-MS/MS analysis; assay type: ADME, organism-based; design: dose 2 mg/kg, time < 24 hr, route oral
[14] = Terminal elimination half-life in Wistar rat plasma at 2 mg/kg administered as single dose via oral gavage by HPLC-MS/MS analysis; assay type: ADME, organism-based; conditions: read-out: beta t1/2 (converted); how it was run: as §5
[15] = Cmax in Wistar rat plasma at 2 mg/kg, iv administered as single dose measured at 5 to 1440 mins post dose by HPLC-MS/MS analysis; assay type: ADME, organism-based; design: dose 2 mg/kg, route intravenous; how it was run: as §4
[16] = Tmax in Wistar rat plasma at 2 mg/kg, iv administered as single dose by HPLC-MS/MS analysis; assay type: ADME, organism-based; how it was run: as §5
[17] = AUC (0 to 24 hrs) in Wistar rat plasma at 2 mg/kg, iv administered as single dose by HPLC-MS/MS analysis; assay type: ADME, organism-based; design: dose 2 mg/kg, time < 24 hr, route intravenous
[18] = Terminal elimination half-life in Wistar rat plasma at 2 mg/kg, iv administered as single dose by HPLC-MS/MS analysis; assay type: ADME, organism-based; conditions: read-out: beta t1/2 (converted); how it was run: as §5
[19] = Cmax in Wistar rat brain at 2 mg/kg administered as single dose via oral gavage measured at 5 to 1440 mins post dose by HPLC-MS/MS analysis; assay type: ADME, organism-based; design: dose 2 mg/kg, route oral
How it was run: (§6)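 Male Wistar rats (250-350 g) received a single 2 mg/kg dose, nanoemulsion formulation, by oral gavage or IV. Three rats per time point (5, 30, 120, 480, 1440 min); plasma and brain collected. Compound extracted by solid-phase extraction and quantified by HPLC-MS/MS. Absolute oral bioavailability was calculated from plasma AUC after the two routes.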

[20] = Tmax in Wistar rat brain at 2 mg/kg administered as single dose via oral gavage by HPLC-MS/MS analysis; assay type: ADME, organism-based; how it was run: as §5
Brain [21] = assay: AUC (0 to 24 hrs) in Wistar rat brain at 2 mg/kg administered as single dose via oral gavage by HPLC-MS/MS analysis; assay type: ADME, organism-based; design: time < 24 hr, dose 2 mg/kg, route oral; conditions: in vivo
[22] = Terminal elimination half-life in Wistar rat brain at 2 mg/kg administered as single dose via oral gavage by HPLC-MS/MS analysis; assay type: ADME, organism-based; conditions: read-out: beta t1/2 (converted); how it was run: as §5
[23] = Cmax in Wistar rat brain at 2 mg/kg, iv administered as single dose measured at 5 to 1440 mins post dose by HPLC-MS/MS analysis; assay type: ADME, organism-based; design: dose 2 mg/kg, route intravenous; how it was run: as §4
[24] = Tmax in Wistar rat brain at 2 mg/kg, iv administered as single dose by HPLC-MS/MS analysis; assay type: ADME, organism-based; how it was run: as §5
Brain [25] = assay: AUC (0 to 24 hrs) in Wistar rat brain at 2 mg/kg, iv administered as single dose by HPLC-MS/MS analysis; assay type: ADME, organism-based; design: time < 24 hr, dose 2 mg/kg, route intravenous; conditions: in vivo
[26] = Terminal elimination half-life in Wistar rat brain at 2 mg/kg, iv administered as single dose by HPLC-MS/MS analysis; assay type: ADME, organism-based; conditions: read-out: beta t1/2 (converted); how it was run: as §6
[27] = Ratio of brain AUC (0 to t) to plasma AUC (0 to t), Kp of the compound in Wistar rat at 10 mg/kg, ip administered as single dose by HPLC-MS/MS analysis; assay type: ADME, organism-based
Rattus norvegicus = assay: Hyperlocomotor activity in Wistar rat assessed as total distance travelled at 3 to 10 mg/kg, ip after 60 mins; assay type: ADME, organism-based; conditions: in vivo, 1 h
Mus musculus = assay: Hyperlocomotor activity in C57BL/6 mouse assessed as total distance travelled at 3 to 10 mg/kg, ip after 60 mins; assay type: ADME, organism-based; conditions: in vivo, 1 h
[28] = Oral bioavailability in Wistar rat plasma at 2 mg/kg administered as single dose via gavage by HPLC-MS/MS analysis; assay type: ADME, organism-based; how it was run: as §6
Brain [29] = assay: Oral bioavailability in Wistar rat brain at 2 mg/kg administered as single dose via gavage by HPLC-MS/MS analysis; assay type: ADME, organism-based; conditions: in vivo; how it was run: as §6

Structure (SMILES)	remaining at 1 h, 10 µM [1]	remaining at 1 h, 10 µM [2]	Cmax [3]	Tmax [4]	AUC(0-t) at 12 h [5]	half-life [6]	Cmax [7]	Tmax [8]	AUC (Brain [9])	half-life [10]	Cmax [11]	Tmax [12]	AUC(0-t) at 24 h [13]	half-life [14]	Cmax [15]	Tmax [16]	AUC(0-t) at 24 h [17]	half-life [18]	Cmax [19]	Tmax [20]	other results
[2H]C([2H])([2H])Oc1ccc(-n2nc3c4ccc(OC)cc4[nH]cc-3c2=O)cc1	91.7%	92.8%	4430 ng/mL	1.67 h	24200 ng·h/mL	212 min	587 ng/g	2.33 h	3350.72 ng·h/g	137 min	222 ng/mL	5.5 h	3000 ng·h/mL	84 min	728 ng/mL	0 h	3000 ng·h/mL	117 min	67.3 ng/g	3.5 h	AUC (Brain [21]): 513.12 ng·h/g; half-life [22]: 252 min; Cmax [23]: 71.9 ng/g; Tmax [24]: 1.36 h; AUC (Brain [25]): 573.46 ng·h/g; half-life [26]: 260 min; Kp [27]: 0.13; Activity (Rattus norvegicus): Toxic; Activity (Mus musculus): Toxic; bioavailability [28]: 100%; F (Brain [29]): 89.5%
COc1ccc(-n2nc3c4ccc(OC)cc4[nH]cc-3c2=O)cc1	86.1%	80.3%	5050 ng/mL	1 h	28800 ng·h/mL	90.6 min	352 ng/g	2.33 h	2177.98 ng·h/g	118 min	173 ng/mL	2 h	1270 ng·h/mL	540 min	597 ng/mL	0 h	1890 ng·h/mL	317 min	67.3 ng/g	1.5 h	AUC (Brain [21]): 708.21 ng·h/g; half-life [22]: 763 min; Cmax [23]: 84.5 ng/g; Tmax [24]: 0.86 h; AUC (Brain [25]): 857.8 ng·h/g; half-life [26]: 656 min; Kp [27]: 0.08; Activity (Rattus norvegicus): Toxic; Activity (Mus musculus): Toxic; bioavailability [28]: 66.9%; F (Brain [29]): 82.6%
